Most compounds without a hit are left out; they make up all but 2.1% or so of the library.
Runt-SMMHC FRET – Runt domain-CBFb-SMMHC interaction inhibition. Q01196+Q13951. Cerulean-Runt/Venus-CBFb-SMMHC FRET ratio 530/480, 1 h. inhibition, % at 20 µM. 220,000 tested, 0.74% active. AID 1434;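 active = mean inhibition across duplicate retests at 20 µM reaching about 50%, limit read from the data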;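 note: 0% = DMSO wells and 100% = wells with excess untagged CBFb-SMMHC; inhibitors lower the FRET ratio by blocking Runt binding to CBFb-SMMHC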
L929 necroptosis – L929 zVAD cell death inhibition; L929 zVAD necroptosis rescue, ATP luminescence, 24 h; with zVAD 60 µM; viability rescue, % at 10 µM; 220,000 tested, 0.38% active; AID 1377;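 active = activation, scaled between plate controls, above about 75%, limit read from the data; inactive = activation under that limit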;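 note: 0% = zVAD with DMSO and 100% = DMSO alone without zVAD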
RanGTP-Impb inh – inhibitors of RanGTP-importin-beta interaction, primary screen, biochemical, FRET, CFP-Ran, YFP-importin-beta, homogeneous; cell-free CFP-Ran/YFP-importin-beta FRET ratio; AID 2216; 300,000 tested, 1.1% active; inhibition, % (concentration not given with the values);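 active = more than half of the replicate wells show a fall in the fluorescence ratio signal beyond about 16%, limit read from the data, passing the limit was not always enough; inconclusive = exactly half of the replicate wells pass the set limit; inactive = fewer than half of replicates pass the limit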;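 note: 0% = DMSO wells and 100% = Ran loaded with GDP instead of GTP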
TNF necrop inh – TNF-alpha cell death inhibition in Jurkat FADD-/- cells; Jurkat FADD-/- TNF necroptosis rescue, ATP luminescence, 24 h; 0 = TNF only, 100 = no-TNF cells; activation (protection from cell death), % at 10 µM; 220,000 tested, 0.068% active; AID 463075;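 active = activation, meaning protection from cell death, of at least 50% relative to plate controls; inactive = activation below 50%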;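 note: necroptosis triggered by 40 ng/mL TNF-alpha added together with compound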
Runt-CBFb FRET – Runt domain-CBFb interaction inhibition; 220,000 tested, 0.46% active; Cerulean-Runt/Venus-CBFb FRET ratio 530/480, 1 h; inhibition, % at 20 µM;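 active = inhibition over about 50% at 20 µM in the single-dose screen, limit read from the data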;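 note: 0% = DMSO wells and 100% = excess unlabeled CBFb competitor control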
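test system = Cerulean-tagged RUNX1 Runt domain (FRET donor) fusion protein | reagent = Venus-CBFb binding partner, 100 nM | incubation = protein complex preformed 1 h, compound exposure 1 h, room temperature, dark | detection = FRET fluorescence | read-out basis = loss of energy transfer signal | controls = 5 µM unlabeled CBFb as full-inhibition high control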
Hck Nef HTS – blocks Nef-activated human Hck kinase | AID 463187 | inhibition, % at 20 µM | P08631 | Recombinant Hck-YEEI plus Nef, Z-Lyte FRET kinase assay | 220,000 tested, 0.68% active;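 active = Hck-Nef kinase inhibition above about 50%, limit read from the data; inactive = inhibition below that limit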;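 note: 0% = DMSO with Hck plus Nef and 100% = Hck alone without Nef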
Target sequence (P08631 whole entry, looked up): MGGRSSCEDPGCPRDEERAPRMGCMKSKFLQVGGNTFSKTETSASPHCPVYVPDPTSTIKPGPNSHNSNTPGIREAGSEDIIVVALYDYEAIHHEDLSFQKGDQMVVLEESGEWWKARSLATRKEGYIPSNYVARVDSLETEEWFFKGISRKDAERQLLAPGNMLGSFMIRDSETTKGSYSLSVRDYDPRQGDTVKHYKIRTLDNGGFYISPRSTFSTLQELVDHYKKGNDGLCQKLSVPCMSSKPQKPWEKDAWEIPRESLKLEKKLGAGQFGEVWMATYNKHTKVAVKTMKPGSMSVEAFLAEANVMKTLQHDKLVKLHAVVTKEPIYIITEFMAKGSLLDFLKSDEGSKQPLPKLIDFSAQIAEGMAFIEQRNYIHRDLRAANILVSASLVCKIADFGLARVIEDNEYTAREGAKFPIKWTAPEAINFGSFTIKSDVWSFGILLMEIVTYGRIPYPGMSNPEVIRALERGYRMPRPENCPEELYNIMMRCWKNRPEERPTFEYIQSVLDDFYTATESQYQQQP
zVAD necrop conf – confirmed blocker of zVAD induced death in L929 cells; shares compounds with L929 necroptosis; L929 zVAD-induced necroptosis rescue, ATP luminescence, 24 h; activation (protection from necroptosis), % at 10 µM; 760 tested, 16% active;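 active = mean protection from necroptosis of at least 50% over duplicate tests; inactive = mean protection below 50%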;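 note: 0% = cells with zVAD alone and 100% = vehicle cells without zVAD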
Starred values were filed as active, the others as inactive; ? = inconclusive; . = not tested or not shown; + = active, no number.

SMILES	Runt-SMMHC FRET	L929 necroptosis	RanGTP-Impb inh	TNF necrop inh	Runt-CBFb FRET	Hck Nef HTS	zVAD necrop conf
O=C1/C(=C/c2ccc(O)c(O)c2)Oc2cc(O)ccc21	54.6*	12.6	.	-2.3	-81.2	-18.2	.
CCc1ccc(-c2cnc3nc[nH]c(=O)c3n2)cc1	.	.	15.0*	.	.	.	.
CN(CC1CCCO1)S(=O)(=O)c1ccc(C(=O)Nc2nccs2)cc1 (stereo unspecified)	1.7	87.1*	-2.9	60.6*	1.1	24.8	102.8*
CN(C)S(=O)(=O)N1CCN(S(=O)(=O)N2CCOCC2)CC1	0.0	0.7	0.5	1.0	1.5	56.8*	.
CC(=O)Nc1ccc(S(=O)(=O)N(C)CC(=O)OCC(=O)N(C)C2CCS(=O)(=O)C2)cc1 (stereo unspecified)	.	.	0.0	.	.	.	.
O=[N+]([O-])c1cc(Br)c(O)c(/C=N/Nc2nnnn2-c2cccc3ccccc23)c1	-11.9	-0.4	-1.0	-0.8	-4.9	11.0	.
N#CC(C(=O)NC1CCCCC1)c1nc2ccccc2nc1N1CCOCC1 (stereo unspecified)	-97.0	.	.	.	-6.7	.	.
C=CCNC(=O)COc1cc(C)ccc1C	2.0	0.3	-0.4	1.6	0.5	3.5	.
Cc1ccc(S(=O)(=O)Oc2ccc(/C=C(/NC(=O)c3ccccc3)C(=O)NC(C)C(=O)O)cc2)cc1 (stereo unspecified)	3.8	0.4	2.2	0.2	5.7	-69.1	.
O=S(=O)(c1ccc(NC(=S)NCc2ccc(F)cc2)cc1)N1CCOCC1	.	.	7.6	.	.	.	.
Cc1cccc(C)c1NC(=O)C1=C(O)c2sccc2N(C)S1(=O)=O	59.4*	1.5	45.8*	0.6	32.3	26.8	.
COc1ccc(CC(=O)NCC(C)(C)N2CCOCC2)cc1	.	.	2.2	.	.	.	.
CCOC(=O)c1c(/N=C/c2ccccc2O)sc2c1CCC2	40.0	2.4	-1.4	1.2	21.3	-0.5	.
O=C(NCCSCc1ccc(Cl)cc1)c1cccs1	-0.7	-0.2	0.7	0.2	0.4	9.0	.
O=C(Nc1ccc(Cl)cn1)c1ccc2[nH]c(=O)c(=O)[nH]c2c1	.	.	0.1	.	.	.	.
COc1ccc(/C=C2\N=C(SC)NC2=O)cc1	9.8	90.7*	-4.9	64.3*	4.1	-16.7	76.9*
Nc1ncc(Br)cc1S(=O)(=O)NCCC(=O)N1CCN(c2ncccn2)CC1	-1.0	91.6*	-5.6	17.9	-3.3	2.0	2.7
COc1cc2nc(Cl)nc(N3CCCCC3)c2cc1OC	0.4	7.9	-1.6	-3.1	.	11.1	.
CCOC(=O)C1=C(C)C/C(=N\NC(=O)c2ccccc2O)CC1	1.2	0.0	1.2	-8.0	0.7	-3.4	.
Cc1cc(NC(=O)c2cccc(Oc3ccccc3)c2)n[nH]1	1.6	78.0*	-0.6	13.1	0.6	24.9	5.1
CC(=O)c1c(N2CCCCC2)nc(=S)n(Cc2ccccc2)c1C	-5.9	-0.2	4.0	-0.6	-4.7	1.1	.
CCOc1ccc2nc(NC(=O)C3CCCN(S(=O)(=O)c4cccs4)C3)sc2c1 (stereo unspecified)	1.1	88.3*	1.5	1.1	-1.3	1.5	5.1
CC(CNC(=O)CCS(=O)(=O)c1cc2c(cc1Cl)NC(=O)CO2)c1ccccc1 (stereo unspecified)	.	.	8.2	.	.	.	.
CCOc1ccc2nc(NC(=O)C(NS(=O)(=O)c3cccs3)C(C)C)sc2c1 (stereo unspecified)	-1.7	1.2	?	-2.0	-0.4	2.0	.
CN(C)/C=N/C1=C(C#N)C(c2ccc(Br)cc2)c2ccc3ccccc3c2O1 (stereo unspecified)	.	.	21.2*	.	.	.	.
CCN(CC)CC(=O)Nc1ccc2c(c1)Nc1ccccc1CC2	3.1	83.6*	-6.7	-1.8	3.8	1.2	.
COCCCn1c(=N)c(C(N)=S)cc2c(=O)n3cccc(C)c3nc21	.	.	+	.	.	.	.
